Published values gathered from unrelated publications.
Protocols differ between the studies behind these lines.
Read-out: cell growth or viability

| SMILES | cell line | technique | time | IC50 |
| --- | --- | --- | --- | --- |
| COCCCOC(=O)[C@]1(C)CC[C@]2(C)CC[C@]3(C)C4=CC=C5C(=CC(=O)C(O)=C5C)[C@]4(C)CC[C@@]3(C)[C@@H]2C1 | Bel-7402 | MTT | 48 h | 0.81 µM |
| CC(C)C[C@H](NC(=O)[C@H](Cc1ccccc1)NC(=O)c1cnccn1)B(O)O | KG-1 | ATP luminescence |  | 0.0048 µM |
| CCCON(Cc1ccc(C(=O)NO)cc1)C(=O)Nc1ccc(N(C)C)cc1 | MOLM-13 | ATP luminescence | 72 h | 7.19 µM |
| CCn1c2ccccc2c2cc(C3CC(c4cc5c(ccc6ccccc65)oc4=O)=NN3c3cccc(Cl)c3)ccc21 (stereo not drawn) | NRK-52E | MTT | 24 h | 57.1 µM |
| Cc1cccc2c(C(c3ccc(/C=C/C(=O)O)s3)c3c[nH]c4c(C)cccc34)c[nH]c12 | KG-1 |  | 48 h | > 5 µM |
| CCn1c2ccccc2c2cc(C3CC(c4cc5cccc(OC)c5oc4=O)=NN3c3ccc(C)cc3)ccc21 (stereo not drawn) | NRK-52E | MTT | 24 h | 52 µM |
| COc1cc(N2CCC(N3CCN(C)CC3)CC2)ccc1Nc1ncc(Cl)c(Nc2ccccc2S(=O)(=O)C(C)C)n1 | Rh18 |  | 72 h | 0.27 µM |
| CC1=C(O)C(=O)C=C2C1=CC=C1[C@@]2(C)CC[C@@]2(C)[C@@H]3C[C@](C)(C(=O)OCCCBr)CC[C@]3(C)CC[C@]12C | Bel-7402 | MTT | 48 h | 0.72 µM |
| O=C(O)C(c1c[nH]c2ccccc12)c1c[nH]c2ccccc12 | KG-1 |  | 48 h | > 20 µM |
| CC1=C(O)C(=O)C=C2C1=CC=C1[C@@]2(C)CC[C@@]2(C)[C@@H]3C[C@](C)(C(=O)OCCCOc4ccccc4)CC[C@]3(C)CC[C@]12C | Bel-7402 | MTT | 48 h | 1.33 µM |
| COc1cc(-c2ncn(/C=C\C(=O)OC(C)C)n2)cc(C(F)(F)F)c1 | KG-1 |  | 72 h | 0.165 µM |
| Cc1[nH]c(/C=C2\C(=O)Nc3ccc(S(=O)(=O)N(C)c4cccc(Cl)c4)cc32)c(C)c1C(=O)N1CCN(C)CC1 | Rh18 |  | 72 h | 4.07 µM |
| CC(=O)O[C@H]1C(=O)[C@@]2(C)[C@H]([C@H](OC(=O)c3ccccc3)[C@]3(O)C[C@H](OC(=O)[C@H](O)[C@@H](NC(=O)c4ccccc4)c4ccccc4)C(C)=C1C3(C)C)[C@]1(OC(C)=O)CO[C@@H]1C[C@@H]2O | CT26 |  |  | 2 µg/mL |
| COc1cc(Nc2nccc(-c3cnn4nc(OC)ccc34)n2)cc(C(F)(F)F)c1 | KG-1 | ATP luminescence |  | 0.86 µM |
| CC(C)[C@H](N)C(=O)N1CCC[C@H]1B(O)O | KG-1 | ATP luminescence | 48 h | 0.12 µM |
| CC1=C(O)C(=O)C=C2C1=CC=C1[C@@]2(C)CC[C@@]2(C)[C@@H]3C[C@](C)(C(=O)OCCCO)CC[C@]3(C)CC[C@]12C | Bel-7402 | MTT | 48 h | 0.58 µM |
| Cn1cc(C(c2cccc(/C=C/C(=O)O)c2)c2cn(C)c3ccccc23)c2ccccc21 | KG-1 |  | 48 h | > 20 µM |
| CCn1c2ccccc2c2cc(C3CC(c4cc5c(ccc6ccccc65)oc4=O)=NN3C(C)=O)ccc21 (stereo not drawn) | NRK-52E | MTT | 24 h | 81.3 µM |
| Cc1ccc2[nH]cc(C(c3ccc(/C=C/C(=O)O)s3)c3c[nH]c4ccc(C)cc34)c2c1 | KG-1 |  | 48 h | > 5 µM |
| CCn1c2ccccc2c2cc(C3CC(c4cc5ccccc5oc4=O)=NN3c3cccc(Cl)c3)ccc21 (stereo not drawn) | NRK-52E | MTT | 24 h | 41 µM |
| CC(=O)OCCOC(=O)[C@]1(C)CC[C@]2(C)CC[C@]3(C)C4=CC=C5C(=CC(=O)C(O)=C5C)[C@]4(C)CC[C@@]3(C)[C@@H]2C1 | Bel-7402 | MTT | 48 h | 0.59 µM |
| CCn1c2ccccc2c2cc(C3CC(c4cc5ccccc5oc4=O)=NN3c3ccccc3)ccc21 (stereo not drawn) | NRK-52E | MTT | 24 h | 103 µM |
| CC1=C(O)C(=O)C=C2C1=CC=C1[C@@]2(C)CC[C@@]2(C)[C@@H]3C[C@](C)(C(=O)OCCCCCCCCO)CC[C@]3(C)CC[C@]12C | Bel-7402 | MTT | 48 h | 1.16 µM |
| CCn1c2ccccc2c2cc(C3CC(c4cc5ccccc5oc4=O)=NN3C(N)=O)ccc21 (stereo not drawn) | NRK-52E | MTT | 24 h | 28.4 µM |
| Oc1ccc(C(c2c[nH]c3ccccc23)c2c[nH]c3ccccc23)cc1 | KG-1 |  | 48 h | > 20 µM |
| CCn1c2ccccc2c2cc(/C=C/C(=O)c3cc4c(ccc5ccccc54)oc3=O)ccc21 | NRK-52E | MTT | 24 h | 82.7 µM |
| O=C(O)/C=C/c1ccc(C(c2c[nH]c3ccccc23)c2c[nH]c3ccccc23)s1 | KG-1 |  | 48 h | > 20 µM |
| CCn1c2ccccc2c2cc(C3CC(c4cc5ccccc5oc4=O)=NN3c3ccc(C)cc3)ccc21 (stereo not drawn) | NRK-52E | MTT | 24 h | 83.2 µM |
| FC(F)(F)c1ccc(C(c2c[nH]c3ccccc23)c2c[nH]c3ccccc23)cc1 | KG-1 |  | 48 h | 15 µM |
| C[C@@H](Oc1cc(-c2cnn(C3CCNCC3)c2)cnc1N)c1c(Cl)ccc(F)c1Cl | Rh18 |  | 72 h | 0.55 µM |
